Measured values gathered from unrelated publications.
Compare with care: the assays were run in different laboratories.
Target: Serine/threonine-protein kinase ULK3 (ULK3, Homo sapiens, UniProt Q6PHR2)
Sequence (Q6PHR2 1-472, as in one of the studies): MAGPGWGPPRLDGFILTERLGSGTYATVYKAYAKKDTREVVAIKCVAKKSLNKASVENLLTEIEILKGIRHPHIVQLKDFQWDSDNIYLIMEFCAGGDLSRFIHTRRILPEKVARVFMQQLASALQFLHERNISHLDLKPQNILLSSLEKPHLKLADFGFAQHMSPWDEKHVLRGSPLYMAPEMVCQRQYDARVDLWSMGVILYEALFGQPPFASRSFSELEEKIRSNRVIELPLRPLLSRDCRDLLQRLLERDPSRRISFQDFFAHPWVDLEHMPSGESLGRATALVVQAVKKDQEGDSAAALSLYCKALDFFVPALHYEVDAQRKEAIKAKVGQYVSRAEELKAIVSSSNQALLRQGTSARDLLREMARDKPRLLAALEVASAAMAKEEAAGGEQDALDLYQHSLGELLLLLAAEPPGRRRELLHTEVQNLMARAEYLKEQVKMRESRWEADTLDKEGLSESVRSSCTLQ

| Compound | read-out | technique | tested at | remaining binding [%] |
| --- | --- | --- | --- | --- |
| CN(C)c1nccc(-c2cnn3ncccc23)n1 | binding | – | 1 µM | 77 |
| Cc1cc(-c2cc(C(F)(F)F)ccc2O[C@H]2C[C@@]2(CNS(=O)(=O)c2ccc([N+](=O)[O-])cc2)c2ccc(F)cc2F)[nH]n1 | cell-free assay | competition with immobilised ligand | 0.3 µM | 9.8 |
| O=C(Nc1cccnn1)N1CC(C/C=C/c2cncc(Oc3ccc(C(F)(F)F)cn3)n2)C1 | cell-free assay | competition with immobilised ligand | 1 µM | 82 |
| O=C(c1ccc(Nc2ncc(Cl)c(-c3cc4ccccc4s3)n2)cc1)N1CCC(N2CCCC2)CC1 | binding | competition with immobilised ligand | 1 µM | 0.2 |
| CN(C)c1ncc(F)c(-c2cnn3ncccc23)n1 | binding | – | 1 µM | 72 |
| CNC(=O)Nc1ccc2c(c1)[C@@]1(CC2)OC(=O)N(CC(=O)N(Cc2ccc(F)cc2)[C@@H](C)C(F)(F)F)C1=O | cell-free assay | competition with immobilised ligand | 1 µM | 55 |
| O=C(Nc1c[nH]nc1C(=O)NC1CCNCC1)c1cc(F)cc(F)c1 | binding | competition with immobilised ligand | 1 µM | 100 |
| Cc1cnc(Nc2ccc(C(=O)N3CCC(N4CCCC4)CC3)cc2)nc1-c1cc2ccccc2s1 | binding | competition with immobilised ligand | 1 µM | 0.3 |
| N[C@H]1CCN(c2nccc(-c3cnn4ncccc34)n2)C1 | binding | – | 1 µM | 86 |
| COc1cnc(Nc2cccc(S(N)(=O)=O)c2)nc1N1CCN(c2ccccc2)C(=O)C1 | binding | competition with immobilised ligand | 1 µM | 45 |
| CN(C)c1ncnc(-c2ccc3nc(Nc4cc(CN5CCN(C(=O)CC(F)(F)F)CC5)ccn4)[nH]c3c2)c1Cl | cell-free assay | competition with immobilised ligand | 1 µM | 61 |
| CN(CCCC(F)(F)F)c1nccc(-c2cnn3ncccc23)n1 | binding | – | 1 µM | 94 |
| CCN1CCN(Cc2ccc(C(=O)Nc3ccc(C)c(Oc4ccc5c(c4)CC(=O)N5)c3)cc2C(F)(F)F)CC1 | binding | competition with immobilised ligand | 1 µM | 100 |
| FC(F)(F)Oc1cccc(-c2cnc3ccc(-c4ccncc4)nn23)c1 | binding | competition with immobilised ligand | 5 µM | 45 |
| Cn1nc(C(=O)NCc2ccc(C(=O)O)cc2)cc1-c1ccc2[nH]ccc2c1 | cell-free assay | competition with immobilised ligand | 0.1 µM | 99 |
| O=C(c1ccc(Nc2ncc(Cl)c(-c3ccc(Cl)s3)n2)cc1)N1CCC(N2CCCC2)CC1 | binding | competition with immobilised ligand | 1 µM | 0.1 |
| O=C(Nc1ccc(Oc2ccc(F)cc2)cc1)N1CCc2ncccc2[C@H]1c1ccc(F)cc1 | cell-free assay | competition with immobilised ligand | 1 µM | 99 |
| C[C@@H]1CCN(c2nccc(-c3cnn4ncccc34)n2)C1 | binding | – | 1 µM | 80 |
| CS(=O)(=O)NCC[C@H](NC(=O)c1cncc2c1cnn2-c1ccc(F)cc1)c1ccnc(S(C)(=O)=O)c1 | cell-free assay | competition with immobilised ligand | 1 µM | 100 |
| CC1CCCN1c1nccc(-c2cnn3ncccc23)n1 (centres unmarked) | binding | – | 1 µM | 100 |
